Test results taken from PMC9290681 (British Journal of Pharmacology, 2020).

What was measured:
[1] = biological target: T1, TRPM3α1 (Mus musculus, UniProt J9SQF3); assay: Calcium microfluorimetry, HEK293T cells transiently transfected with TRPM3α1; assay type: cell-based; conditions: for intracellular calcium response: PS 40 μM, Nif 50 μM, Clt 10 μM, CIM0216 1 μM, Fura-2; for calcium signal at high agonist concentrations: PS 50, 100 and 200 μM, Nif 100 and 200 μM
[2] = biological target: T1, TRPM3α1; assay: Whole-cell patch clamp, HEK293T cells expressing TRPM3α1; assay type: cell-based; conditions: for block of CIM0216-induced currents: CIM0216 1 μM, isosakuranetin 5 μM; for block of CIM0216-induced currents / block of clotrimazole-induced currents: diclofenac 100 μM, primidone 25 μM; for block of CIM0216-induced currents / block of clotrimazole-induced currents / whole-cell current increase: ±80 mV; for block of clotrimazole-induced currents: Clt 10 μM; for whole-cell current increase: Nif 50 μM
[3] = biological target: TRPM3α2 (Mus musculus, UniProt J9SQF3); assay: Whole-cell patch clamp, HEK293T cells expressing TRPM3α2; assay type: cell-based, murine; conditions: for block of CIM0216-induced currents: isosakuranetin 5 μM, diclofenac 100 μM, primidone 25 μM
[4] = test system: TRPM3α1 Δ3d; assay: Whole-cell patch clamp, deletion mutant TRPM3α1 Δ3d; assay type: cell-based, mouse; conditions: for block of clotrimazole-activated currents: isosakuranetin 5 μM, diclofenac 100 μM, primidone 25 μM
[5] = test system: TRPM3α1 Δ3a; assay: Whole-cell patch clamp, deletion mutant TRPM3α1 Δ3a; assay type: cell-based, mouse; conditions: n=5
[6] = test system: TRPM3α1 Δ3b; assay: Whole-cell patch clamp, deletion mutant TRPM3α1 Δ3b; assay type: cell-based, mouse; conditions: n=5
[7] = test system: TRPM3α1 Δ3c; assay: Whole-cell patch clamp, deletion mutant TRPM3α1 Δ3c; assay type: cell-based, mouse; conditions: n=5
[8] = biological target: TRPM3α2_D1064_A_P1065 (TRPM3α2 +1) (Mus musculus, UniProt J9SQF3, INS1087A); assay: Whole-cell patch clamp, insertion mutant TRPM3α2 +1; assay type: cell-based; conditions: for block of clotrimazole-evoked currents / block of pregnenolone sulphate-induced currents: isosakuranetin 5 μM, diclofenac 100 μM, primidone 25 μM
[9] = biological target: TRPM3α1 Δ6b (Mus musculus, UniProt J9SQF3, DEL1071-1076); assay: Whole-cell patch clamp, deletion mutant TRPM3α1 Δ6b; assay type: cell-based; conditions: for block of clotrimazole-activated currents: Clt 10 μM, isosakuranetin 5 μM, diclofenac 100 μM, primidone 25 μM
[10] = test system: short pore loop TRPM3α variants (α2–α6); assay type: cell-based, mouse; conditions: PS 40 μM, Nif 50 μM; all isoforms α2–α6
In short: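 HEK293T cells transiently transfected 48 h before imaging were loaded with Fura-2 AM for 20 min at 37°C. Ratios at 340/380 nm excitation were converted to absolute calcium by Grynkiewicz calibration. Response was taken as maximum minus basal during the stimulus. Only cells responding to a final ionomycin challenge were counted. At least three independent coverslips were used.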

[11] = biological target: TRPM3α2 +5 (Mus musculus, UniProt J9SQF3, INS1087AAAAA); assay: Whole-cell patch clamp, insertion mutant TRPM3α2 +5; assay type: cell-based; conditions: PS 40 μM, n=4
[12] = biological target: TRPM3α1 A1077P (α1 A‐P) (Mus musculus, UniProt J9SQF3, A1077P); assay: Whole-cell patch clamp, mutant TRPM3α1 A1077P; assay type: cell-based; conditions: PS 40 μM, n=6
[13] = biological target: TRPM3α2 D1064_AA_P1065 (TRPM3α2 +2) (Mus musculus, UniProt J9SQF3, INS1087AA); assay: Whole-cell patch clamp, insertion mutant TRPM3α2 +2; assay type: cell-based; conditions: PS 40 μM, n=4
[14] = biological target: TRPM3α1 Δ6a (Mus musculus, UniProt J9SQF3, DEL1065-1070); assay: Whole-cell patch clamp, deletion mutant TRPM3α1 Δ6a; assay type: cell-based; conditions: PS 40 μM, n=4
[15] = biological target: TRPM3α2 +4 (Mus musculus, UniProt J9SQF3, INS1087AAAA); assay: Whole-cell patch clamp, insertion mutant TRPM3α2 +4; assay type: cell-based; conditions: PS 40 μM, n=6
[16] = biological target: TRPM3α1 Δ12 (Mus musculus, UniProt J9SQF3, DEL1065-1076); assay: Whole-cell patch clamp, deletion mutant TRPM3α1 Δ12; assay type: cell-based; conditions: PS 40 μM, n=6
[17] = biological target: T2, short pore loop TRPM3α isoforms (α2–α6) (Mus musculus, UniProt J9SQF3); assay: Whole-cell patch clamp, HEK293T cells expressing short pore loop TRPM3α isoforms; assay type: cell-based; conditions: PS 40 μM, Clt 10 μM; ±80 mV
T2 sequence (J9SQF3 852-1200 limits assumed): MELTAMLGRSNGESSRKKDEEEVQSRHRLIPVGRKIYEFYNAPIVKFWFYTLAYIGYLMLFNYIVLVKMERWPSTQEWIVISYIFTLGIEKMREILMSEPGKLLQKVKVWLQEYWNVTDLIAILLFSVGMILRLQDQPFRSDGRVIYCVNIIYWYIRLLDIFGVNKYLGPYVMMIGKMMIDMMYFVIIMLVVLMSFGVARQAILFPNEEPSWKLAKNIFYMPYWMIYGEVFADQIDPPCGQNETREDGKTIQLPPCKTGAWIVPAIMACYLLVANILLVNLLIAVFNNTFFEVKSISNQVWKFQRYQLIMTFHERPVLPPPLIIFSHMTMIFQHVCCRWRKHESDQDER

[18] = biological target: TRPM3α1 and TRPM3α2 co-expressed (Mus musculus, UniProt J9SQF3); assay: Calcium microfluorimetry, HEK293 cells co-transfected with TRPM3α1 and TRPM3α2; assay type: cell-based; conditions: PS 40 μM, Clt 10 μM; TRPM3α2 cDNA 0.5 μg with TRPM3α1 cDNA 0, 1.5 and 3 μg
[19] = biological target: TRPM3α2 +3 (Mus musculus, UniProt J9SQF3, INS1087AAA); assay: Whole-cell patch clamp, insertion mutant TRPM3α2 +3; assay type: cell-based; conditions: PS 40 μM, n=5

Structure (SMILES): Cc1cc(NC(=O)C(c2ccccc2)N2CCCc3ccccc32)no1 (stereo not drawn) [CIM0216]
- intracellular calcium response [1]: sizable increases in intracellular calcium
- EC50 ([2]; read-out: EC50 of current activation, CIM0216, outwardly rectifying currents): 570 ± 50 nM
- whole-cell current increase ([3]; CIM0216 1 μM, ±80 mV): robust increase in both inward and outward currents

Structure (SMILES): Clc1ccccc1C(c1ccccc1)(c1ccccc1)n1ccnc1 [clotrimazole, Clotrimazole]
- Clt +80 mV ΔI density ([4]; Clt 10 μM, +80 mV, n=5): 269.2 ± 55.2 pA/pF
- Clt −80 mV ΔI density ([4]; Clt 10 μM, −80 mV, n=5): −259.7 ± 53.1 pA/pF
- Clt +80 mV ΔI density ([5]; Clt 10 μM, +80 mV): 430.6 ± 74.8 pA/pF
- Clt −80 mV ΔI density ([5]; Clt 10 μM, −80 mV): −355.3 ± 55.5 pA/pF
- Clt +80 mV ΔI density ([6]; Clt 10 μM, +80 mV): 149.2 ± 21.2 pA/pF
- Clt −80 mV ΔI density ([6]; Clt 10 μM, −80 mV): −122.8 ± 13.9 pA/pF
- Clt +80 mV ΔI density ([7]; Clt 10 μM, +80 mV): 242.5 ± 17.2 pA/pF
- Clt −80 mV ΔI density ([7]; Clt 10 μM, −80 mV): −225.3 ± 13.8 pA/pF

Structure (SMILES): O=C(O)Cc1ccccc1Nc1c(Cl)cccc1Cl [diclofenac, Diclofenac]
- block of clotrimazole-activated currents ([4]; Clt 10 μM): only a partial block
- block of clotrimazole-evoked currents [8]: ineffective
- block of pregnenolone sulphate-induced currents [8]: fully block
- block of CIM0216-induced currents [2]: full block
- block of clotrimazole-induced currents [2]: only partially blocked
- block of clotrimazole-activated currents [9]: only a partial block
- block of CIM0216-induced currents ([3]; CIM0216 1 μM, ±80 mV): full block

Structure (SMILES): COC(=O)C1=C(C)NC(C)=C(C(=O)OC)C1c1ccccc1[N+](=O)[O-] [nifedipine, Nifedipine]
- intracellular calcium response [1]: did not induce any detectable calcium rise
- calcium signal at high agonist concentrations [1]: did not induce any detectable calcium signal
- whole-cell current increase ([2]; PS 40 μM): without effect
- intracellular calcium response [10]: robust calcium responses

Structure (SMILES): CC(=O)[C@H]1CC[C@H]2[C@@H]3CC=C4C[C@@H](OS(=O)(=O)[O-])CC[C@]4(C)[C@H]3CC[C@]12C.[Na+] [pregnenolone sulphate, Pregnenolone sulphate sodium salt]
- PS +80 mV ΔI density ([4]; PS 40 μM, +80 mV, n=5): 0.04 ± 0.3 pA/pF
- PS −80 mV ΔI density ([4]; PS 40 μM, −80 mV, n=5): 0.01 ± 0.04 pA/pF
- PS +80 mV ΔI density ([8]; PS 40 μM, +80 mV, n=4): 45.2 ± 18.6 pA/pF
- PS −80 mV ΔI density ([8]; PS 40 μM, −80 mV, n=4): −2.2 ± 0.6 pA/pF
- intracellular calcium response [1]: did not induce any detectable calcium rise
- calcium signal at high agonist concentrations [1]: did not induce any detectable calcium signal
- PS +80 mV ΔI density ([11]; +80 mV): 1.2 ± 0.6 pA/pF
- PS −80 mV ΔI density ([11]; −80 mV): −0.1 ± 0.1 pA/pF
- PS +80 mV ΔI density ([12]; +80 mV): −0.4 ± 0.6 pA/pF
- PS −80 mV ΔI density ([12]; −80 mV): −0.1 ± 0.3 pA/pF
- inhibition of clotrimazole-activated currents by co-application ([2]; PS 40 μM on Clt 10 μM currents, at +80 mV): 10.5 ± 5.1%
- whole-cell current increase ([2]; PS 40 μM): did not evoke any increase in current amplitude
- PS +80 mV ΔI density ([2]; PS 40 μM, +80 mV, n=5): −1.0 ± 0.85 pA/pF
- PS −80 mV ΔI density ([2]; PS 40 μM, −80 mV, n=5): 0.2 ± 0.1 pA/pF
- PS +80 mV ΔI density ([13]; +80 mV): 1.2 ± 0.6 pA/pF
- PS −80 mV ΔI density ([13]; −80 mV): −0.1 ± 0.2 pA/pF
- PS +80 mV ΔI density ([14]; +80 mV): 0.25 ± 0.2 pA/pF
- PS −80 mV ΔI density ([14]; −80 mV): −0.05 ± 0.3 pA/pF
- intracellular calcium response [10]: robust calcium responses
- PS +80 mV ΔI density ([15]; +80 mV): 1.1 ± 0.4 pA/pF
- PS −80 mV ΔI density ([15]; −80 mV): −0.3 ± 0.2 pA/pF
- PS +80 mV ΔI density ([9]; PS 40 μM, +80 mV, n=5): 0.3 ± 0.1 pA/pF
- PS −80 mV ΔI density ([9]; PS 40 μM, −80 mV, n=5): −0.2 ± 0.02 pA/pF
- PS +80 mV ΔI density ([5]; PS 40 μM, +80 mV): 0.01 ± 0.2 pA/pF
- PS −80 mV ΔI density ([5]; PS 40 μM, −80 mV): 0.3 ± 0.3 pA/pF
- PS +80 mV ΔI density ([6]; PS 40 μM, +80 mV): −0.5 ± 0.4 pA/pF
- PS −80 mV ΔI density ([6]; PS 40 μM, −80 mV): 0.1 ± 0.04 pA/pF
- PS +80 mV ΔI density ([16]; +80 mV): 35.6 ± 13.9 pA/pF
- PS −80 mV ΔI density ([16]; −80 mV): −3.8 ± 1.7 pA/pF
- PS +80 mV ΔI density ([7]; PS 40 μM, +80 mV): −0.1 ± 0.1 pA/pF
- PS −80 mV ΔI density ([7]; PS 40 μM, −80 mV): 0.2 ± 0.1 pA/pF
- whole-cell current increase [17]: robust current increases
- calcium increase in co-expressing cells versus TRPM3α2 alone [18]: significantly reduced
- PS +80 mV ΔI density ([19]; +80 mV): 7.8 ± 2.0 pA/pF
- PS −80 mV ΔI density ([19]; −80 mV): −1.3 ± 0.4 pA/pF
- PS +80 mV ΔI density ([3]; PS 40 μM, +80 mV, n=11): 38.1 ± 12.9 pA/pF
- PS −80 mV ΔI density ([3]; PS 40 μM, −80 mV, n=11): −1.9 ± 0.5 pA/pF

Structure (SMILES): CCC1(c2ccccc2)C(=O)NCNC1=O [primidone, Primidone]
- block of clotrimazole-activated currents ([4]; Clt 10 μM): only a partial block
- block of clotrimazole-evoked currents [8]: ineffective
- block of pregnenolone sulphate-induced currents [8]: fully block
- block of CIM0216-induced currents [2]: full block
- block of clotrimazole-induced currents [2]: only partially blocked
- block of clotrimazole-activated currents [9]: only a partial block
- block of CIM0216-induced currents ([3]; CIM0216 1 μM, ±80 mV): full block
